FAS TE block: blocks the thioesterase domain of human fatty acid synthase. hit rate 0.67% among 360,000. inhibition, % at 15 µM. recombinant FAS-TE, OMFH fluorogenic substrate, fluorescence endpoint. AID 602261;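 active = compounds whose normalised, plate-corrected inhibition of enzyme fluorescence in the single-dose primary screen is 50% or more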;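 also: 0% = DMSO with enzyme and 100% = substrate without enzyme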
SENP1 inh: blocks the human SENP1 SUMO protease catalytic domain | Q9P0U3 | recombinant SENP1 catalytic domain, CyPet-SUMO1-YPet FRET cleavage | inhibition, % at 10 µM | hit rate 0.21% among 360,000;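 active = inhibition at least 30% at 10 µM, raw YFP signal under a set limit, fluorescence ratio 0.5 to 1.5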;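 also: 0% = enzyme with DMSO and 100% = no enzyme wells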
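Test system: recombinant human SENP1 catalytic domain, His6-tagged / Medium: pH 8 Tris buffer with EDTA, NaCl, BME, BSA, NP40, catalase / Also added: SUMO1 FRET substrate flanked by Cypet and Ypet, 25 nM / Times: 50 min reaction at room temperature / Signal: FRET, CFP and YFP emission / Control set: no-enzyme low control and enzyme-plus-DMSO high control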
Arrestin-AP2 inh: inhibitors of human beta-arrestin and AP2 interaction | FITC-arrestin peptide / GST-AP2 beads, flow cytometry; AP2 beta2 appendage carries R879A mutation | hit rate 0.31% among 340,000 | AID 504490 | inhibition, % at 10 µM;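 active = inhibition above a set limit, near 3 SD of compounds lacking own fluorescence, cut at about 54% in these data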;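 also: plate controls were DMSO wells for no effect and 5 µM unlabelled arrestin peptide for full effect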
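System: GST-tagged AP2 beta2-adaptin appendage (R879A) on 4 µm glutathione beads / Reagent: FITC-arrestin peptide, 50 nM / Detection: HyperCyt-sampled flow cytometry, FL1 channel, ex 488/em 535 nm / Timing: 12 min plus 1 h, RT / Buffer or medium: PBS plus Tween 20 (0.05%) and BSA (0.1%)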
JMJD2C inh: inhibitors of human GASC-1 (JMJD2C) demethylase; inhibition, % at 2.35 µM; AID 2099; hit rate 0.069% among 330,000; Q9H3R0; GST-JMJD2C(1-420) H3K9me3 demethylation, DELFIA europium;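 active = more than half of a compound's replicate wells show inhibition beyond 50%, single wells judged on their own value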;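 also: signal counts dimethyl H3K9 product captured on neutravidin plate; 0% = median of DMSO wells and 100% = 0.3 times that DMSO median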
FAS-TE inh conf: confirmation of human fatty acid synthase thioesterase inhibitors; shares compounds with FAS TE block; recombinant FAS-TE, OMFH fluorogenic substrate, fluorescence; inhibition, % at 15 µM; hit rate 45% among 2,300; AID 624325;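 active = compounds inhibiting the enzyme by at least 50% at 15 µM in any one of the replicates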;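 also: 0% = enzyme with DMSO only and 100% = wells lacking enzyme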
* = called active by the depositor; i = inactive; / = no result shown. An excerpt weighted towards active compounds, which were near 1.1% of everything screened.

SMILES	FAS TE block	SENP1 inh	Arrestin-AP2 inh	JMJD2C inh	FAS-TE inh conf
O=C(Nc1ccc(OC(F)(F)F)cc1)Nc1cccc([N+](=O)[O-])c1	73.4*	2.6	-1.8	-3.4	48.6*
O=[N+]([O-])c1ccc(N2CCN(S(=O)(=O)c3ccc(Cl)c(Cl)c3)CC2)cc1NCCN1CCOCC1	71.2*	3.2	5.9	-2.0	9.6
COc1ccc(NS(=O)(=O)c2cc(NC(=O)COc3ccc(OC)cc3)ccc2N2CCOCC2)cc1	53.0*	0.6	-2.7	1.1	23.7
CCOC(=O)c1coc(C(=O)OCC)c1C(=O)OCC	-7.3	-0.5	-1.3	/	/
Cc1cc2cc3c(cc2nc1SCC(=O)N1c2ccccc2CC1C)OCO3 (stereo not given)	23.9	1.2	3.8	-2.9	/
CCn1cc([N+](=O)[O-])c(C(=O)N2N=C(c3ccccc3)CC2c2ccc([N+](=O)[O-])cc2)n1 (stereo not given)	62.7*	-0.6	9.5	-4.9	47.3*
COc1ccc(CCn2c(=N)c(S(=O)(=O)c3ccc(C)cc3)cc3c(=O)n4ccccc4nc32)cc1	58.7*	-36.1	-21.3	-4.6	-42.4
Cc1cc(C)c(C(=O)COC(=O)c2cc([N+](=O)[O-])ccc2NCCO)cc1C	52.4*	1.9	8.4	0.3	36.6*
C[C@@H]1CCCCO[C@H](CN(C)S(=O)(=O)c2ccc(F)cc2)[C@@H](C)CN([C@H](C)CO)C(=O)c2cc(NC(=O)Nc3ccc(C(F)(F)F)cc3)ccc2O1	74.2*	-1.4	/	/	7.5
Cc1ccn2cc(-c3cccc(S(=O)(=O)N4CCCC4)c3)nc2c1	-0.4	1.8	-11.4	3.2	/
COc1ccc(Cl)cc1NC(=O)Nc1cnccn1	0.0	1.8	-2.4	3.3	/
CN(CC(=O)Nc1ccc(Cl)c(Cl)c1)C(=O)C12CC3CC(CC(C3)C1)C2	54.1*	0.2	-1.8	2.1	19.2
O=C(Nc1cccnc1)c1ccc(Cl)c(Cl)c1	0.5	0.0	10.6	-1.4	/
COc1ccc([N+](=O)[O-])cc1/C=N/NC(=O)/C(=C\c1cccs1)NC(=O)c1ccccc1	79.4*	-0.6	36.9	-2.1	65.7*
Cn1c(=O)c(C#N)c(-c2ccc(F)cc2)c2cc(C(=O)c3cc(Cl)cc(Cl)c3O)cnc21	54.1*	1.6	4.3	2.1	26.5
O=C(CN1CCC(C(=O)c2ccc(Cl)cc2)CC1)NC1CCCC1	-1.3	-3.0	27.5	12.9	/
COc1ccc2nc3oc(C(=O)NC4CCN(Cc5ccccc5)CC4)cc3cc2c1	2.4	-2.8	11.6	/	/
C[C@@]12C(=O)Nc3cc(F)ccc3C(=O)N1[C@H]1c3cc(Br)ccc3OC[C@@H]1[C@@H]2c1ccccc1	80.4*	0.0	4.2	-64.5	-2.2
O=C(COC(=O)c1cc([N+](=O)[O-])ccc1N1CCOCC1)NCCc1ccccc1	78.0*	0.6	-8.7	-3.8	66.0*
COc1cc(/C=C(/NC(=O)c2ccccc2)C(=O)Nc2ccccc2)c([N+](=O)[O-])cc1OC	-0.7	-1.5	-0.8	0.0	/
COC(=O)[C@H](C)NC(=O)Nc1ccc(Oc2ccccc2)cc1	-5.5	2.1	11.1	-23.1	/
COc1ccc(N(C)C(=O)c2cc3c(s2)-c2ccccc2S(=O)(=O)C3)cc1	47.0	2.7	10.8	-3.9	/
O=[N+]([O-])c1ccc(SNc2ccccc2)c([N+](=O)[O-])c1	57.4*	2.5	4.7	/	45.4*
CC(C)(C)SCCNC(=O)/C=C/c1ccc([N+](=O)[O-])cc1	15.6	0.4	8.4	-17.6	/
O=C(CCc1nnc2ccc(NCc3ccccc3)nn12)NC1CCCCC1	-5.0	-3.2	28.5	14.4	/
SMILES	FAS TE block	SENP1 inh	Arrestin-AP2 inh	JMJD2C inh	FAS-TE inh conf
Cc1cc(C)c2c(c1)-c1c(ssc1=S)C(C)(C)N2C(=O)CN1C(=O)c2ccccc2C1=O	62.6*	2.3	11.2	18.6	31.4
CCCCC(=O)N/N=C/c1cc([N+](=O)[O-])ccc1N1CCOCC1	66.3*	-0.8	3.5	1.7	73.5*
COc1ccc(O)c(C(=O)c2cnn(C(=O)c3ccc(C)cc3)c2)c1	-3.0	-13.6	3.6	1.5	/
CC(=O)c1cccc(N(C(=O)c2ccco2)C(C(=O)NC2CCCC2)c2cccs2)c1 (stereo not given)	-1.2	1.9	6.0	-1.5	/
Cc1cc(C)c(C(=O)COC(=O)c2cc([N+](=O)[O-])ccc2N2CCOCC2)cc1C	56.9*	0.2	-30.4	4.4	33.5
COc1ccccc1N1CCN(C(=O)C(C)NC(=O)c2cccc([N+](=O)[O-])c2)CC1 (stereo not given)	80.4*	0.3	-0.7	1.4	85.8*
CN(C)Cc1ccccc1COc1ccccc1	-7.3	1.7	8.9	-1.5	/
CCC(C)c1ccc2oc(-c3ccc(NC(=O)Cn4cnc5c(=O)n(C)c(=O)n(C)c54)cc3)nc2c1 (stereo not given)	72.9*	-4.7	5.8	-5.4	6.5
O=C1c2ccccc2C(=O)N1c1ccc(Cl)cc1	/	/	/	1.9	/
CC1(C)CC(=O)C=C(c2ccc(-c3ccccc3)cc2)C1=O	21.9	1.1	/	/	/
CC(C)(C)c1ccc(OC(=O)Nc2ccc(O)c(C(=O)O)c2)cc1	50.3*	2.9	1.3	-25.3	63.0*
Cc1ccccc1NCC(=O)N/N=C/c1c(C)c(C(=O)c2ccc(Cl)cc2)n2ccccc12	14.5	27.4	4.0	11.3	/
C#CCSc1nc2[nH]ncc2c(=O)[nH]1	-11.9	0.0	14.0	7.0	/
Cc1cccc(N2C(=O)CC(Sc3nc(-c4ccccc4)c4cc(Cl)ccc4n3)C2=O)c1 (stereo not given)	65.9*	3.6	27.3	-18.7	28.0
O=C(O)c1ccccc1SCC(=O)N1CCc2ccccc21	-4.0	2.3	-2.0	-0.6	/
C[C@H](CO)N1C[C@H](C)[C@H](CN(C)S(=O)(=O)c2ccc(Cl)cc2)OCc2ccccc2-c2c(n(C)c3ccccc23)C1=O	69.1*	-1.0	/	/	28.2
Cc1ccc(NC(=O)N(Cc2ccc3c(c2)OCO3)Cc2cc3cc4c(cc3[nH]c2=O)OCCO4)cc1	75.1*	-0.4	4.1	-0.2	26.5
N#Cc1cccc(NC(=O)CSc2nnc(C3CC3)n2C2CC2)c1	-3.1	1.4	2.0	1.8	/
O=S(=O)(c1ccc(-c2csc(-c3cccnc3)n2)cc1)N1CCCC1	81.1*	-1.4	4.7	-1.0	85.6*
CN(C(=O)c1ccc(S(=O)(=O)N2CCOCC2)cc1)C1CCS(=O)(=O)C1 (stereo not given)	-8.5	-0.1	-0.5	5.9	/
Cc1cc(S(=O)(=O)c2ccc(Cl)cc2)nc(S(=O)(=O)c2ccc(Cl)cc2)c1C#N	68.6*	3.2	/	/	71.6*
N#Cc1c(N)[nH]c(C(=O)c2ccccc2)c1-c1ccc(Cl)cc1	66.7*	-4.7	/	/	60.5*

Bioassay records (PubChem)
